# Target: T1, OR2M3 (Homo sapiens) (UniProt Q8NG83)
# T1 sequence (whole entry): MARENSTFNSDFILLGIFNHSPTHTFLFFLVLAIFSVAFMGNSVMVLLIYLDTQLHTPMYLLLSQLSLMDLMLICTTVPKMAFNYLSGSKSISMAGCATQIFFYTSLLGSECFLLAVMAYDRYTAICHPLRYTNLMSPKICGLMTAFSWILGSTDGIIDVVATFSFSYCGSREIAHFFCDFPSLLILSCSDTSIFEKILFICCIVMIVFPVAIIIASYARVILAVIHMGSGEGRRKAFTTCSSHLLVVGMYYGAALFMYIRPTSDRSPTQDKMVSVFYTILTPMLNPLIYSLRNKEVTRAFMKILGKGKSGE
# Settings: stereoisomer not certain
# In short: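 Transient luciferase assays in mammalian cell lines were common, though methods varied by source. The values come from published papers and their supplementary material, with extra details from the original authors when needed. Responsive refers to a measured signal the original authors judged statistically different from baseline, and non-responsive (inactive) to the remainder.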
# 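Further: active if original authors judged signal statistically different from baseline.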
row,Compound,odorant receptor agonist call
1,CCCC(=O)C(C)CC (stereo unspecified),inactive
2,CCCCCCCCC1CCC(=O)O1 (stereo unspecified),inactive
3,CCCCCC(=O)OCC,inactive
4,CCCCCC1CCCC(=O)O1 (stereo unspecified),inactive
5,CCOC(=O)C=Cc1ccccc1,inactive
6,CCC(C)C=O (stereo unspecified),inactive
7,CCc1ccc(O)cc1,inactive
8,CCC=CCC=O,inactive
9,CC1=CCC(C(C)(C)S)CC1 (stereo unspecified),inactive
10,Cc1occc(=O)c1O,inactive
11,CCOC(C)=O,inactive
12,COc1ccc(C)cc1O,inactive
13,CCCCCCCCC=CC=O,inactive
14,COC1=C(C)OC(C)C1=O (stereo unspecified),inactive
15,CCCCCC=CC=CC=O,inactive
16,CSCSC,inactive
17,CC(=O)c1ccccc1N,inactive
18,CCCC(S)C(C)CO (stereo unspecified),active

row,Compound,odorant receptor agonist call
1,Cc1cccc(C)c1O,inactive
2,CC(=O)OCCc1ccccc1,inactive
3,C=Cc1ccc(O)c(OC)c1,inactive
4,Cc1ccc(O)cc1,inactive
5,CC(C)CCO,inactive
6,CSCCCO,inactive
7,CCC=CCCC=CCO,inactive
8,C=CC(=O)CCCCC,inactive
9,CCCCC=CC=CC=O,inactive
10,CCOC(=O)CCC(C)C,inactive
11,SCCc1ccccc1,inactive
12,CC(=O)CC(C)(C)S,inactive
13,OCC=Cc1ccccc1,inactive
14,CC(=O)c1ccc(C)cc1,inactive
15,CCCCC(CC)CCC(=O)O (stereo unspecified),inactive
16,CCOC(=O)CC(C)C,inactive
17,CC=CC(=O)C1=C(C)C=CCC1(C)C,inactive
18,CC(C)c1ccc(C=O)cc1,inactive
